The values below come from publication PMC7740640 (Xenobiotica; the fate of foreign compounds in biological …, 2020).

“And” between values parts separate entries of the source, which are not always exact repeats. Equal values may be shown once.

What all share (assay type): in vitro ADME
Series [1] addresses CYP2C19 (Homo sapiens, UniProt P33261). The series can be described thus: C152 metabolism. The note with it: for Specific rate: CYP2C19. The method, boiled down:
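Human P450s in Supersomes that co-express human CPR and cytochrome b5. Reaction in 0.1 M Na-HEPES pH 7.4 with 60 mM KCl, stirred at 30 °C. C152 0.1–30 μM added from acetone stock; 200 μM NADPH starts it. Fluorescence rise read at 500 nm (isosbestic, mono-demethylation step). Rate is the linear slope over 3–5 min, scaled by the C151–C152 fluorescence difference. Michaelis–Menten or Hill fit, Vmax per P450, 2–6 runs; rate at 30 μM computed from fit.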

For series [2], the target named is CYP3A4 (Homo sapiens, UniProt P08684). Put plainly: Formation of C151 from C152. The note with it: SS(3A4). The method, boiled down: (§1)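 Probes hold 5–20 pmol P450 in 0.1 M Na-HEPES pH 7.4 with 60 mM KCl. C152 added from 0.5 or 4 mM acetone stock; reaction started with 500 μM NADPH (final), run 5 min at 30 °C with shaking. Quenched with isopropanol containing phenacetin internal standard, then centrifuged. C151 quantified by reverse-phase LC with ESI-positive MRM MS/MS (m/z 230.16→157.2). Michaelis–Menten or Hill fit; normalized per P450 (Supersomes) or CPR (HLM).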

In series [3] the target is CYP2A6 (Homo sapiens, UniProt P11509). Put plainly: C152 metabolism by Supersomes containing CYP2A6. The conditions noted are these: recombinant CYP2A6 Supersomes.
For series [4], the target named is CYP2E1 (Homo sapiens, UniProt P05181). The series can be described thus: C152 metabolism by Supersomes containing CYP2E1. The conditions noted are these: recombinant CYP2E1 Supersomes.
The target in series [5] is T1, CYP2B6 (Homo sapiens, UniProt P20813).
T1 sequence (P20813 1-491): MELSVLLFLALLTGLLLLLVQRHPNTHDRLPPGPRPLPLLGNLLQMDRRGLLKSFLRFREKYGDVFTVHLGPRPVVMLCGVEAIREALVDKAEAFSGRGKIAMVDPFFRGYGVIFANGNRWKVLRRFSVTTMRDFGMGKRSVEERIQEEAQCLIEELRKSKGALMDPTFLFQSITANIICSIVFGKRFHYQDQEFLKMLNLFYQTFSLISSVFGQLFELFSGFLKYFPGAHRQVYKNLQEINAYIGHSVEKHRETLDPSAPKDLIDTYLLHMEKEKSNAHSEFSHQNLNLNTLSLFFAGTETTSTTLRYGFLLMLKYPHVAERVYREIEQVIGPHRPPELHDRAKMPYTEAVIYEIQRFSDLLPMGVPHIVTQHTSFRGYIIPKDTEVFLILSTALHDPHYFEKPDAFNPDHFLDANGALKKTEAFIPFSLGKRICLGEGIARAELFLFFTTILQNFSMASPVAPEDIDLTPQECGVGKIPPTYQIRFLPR
Put plainly: Projected involvement in C152 metabolism in HLM. The method, boiled down: (§2)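 Calculated values, no new incubations. Each of seven C152-metabolizing P450s has a fractional content in the pooled HLM P450 pool (LC-MS/MS MRM). That fraction is multiplied by its Supersome Vmax (saturation) or by its rate at 30 μM C152 from Hill or Michaelis–Menten parameters. Expected participation (% TNR) is each normalized rate divided by the sum of all seven.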

The target of series [6] is T1, CYP2B6. The series can be described thus: Formation of C151 from C152. The conditions noted are these: SS(2B6). The method, boiled down:
as §1

The target of series [7] is CYP2C9 (Homo sapiens, UniProt P11712). The series can be described thus: Projected involvement in C152 metabolism in HLM. The method, boiled down:
as §2

[8] abbreviates: C151 formed over total C152 metabolized.
Setting [9] is: mol C151 formed per mol P450 per min.
Setting [10] is: at saturation of all P450 species.

Sequence of CYP2C19 (P33261 whole entry): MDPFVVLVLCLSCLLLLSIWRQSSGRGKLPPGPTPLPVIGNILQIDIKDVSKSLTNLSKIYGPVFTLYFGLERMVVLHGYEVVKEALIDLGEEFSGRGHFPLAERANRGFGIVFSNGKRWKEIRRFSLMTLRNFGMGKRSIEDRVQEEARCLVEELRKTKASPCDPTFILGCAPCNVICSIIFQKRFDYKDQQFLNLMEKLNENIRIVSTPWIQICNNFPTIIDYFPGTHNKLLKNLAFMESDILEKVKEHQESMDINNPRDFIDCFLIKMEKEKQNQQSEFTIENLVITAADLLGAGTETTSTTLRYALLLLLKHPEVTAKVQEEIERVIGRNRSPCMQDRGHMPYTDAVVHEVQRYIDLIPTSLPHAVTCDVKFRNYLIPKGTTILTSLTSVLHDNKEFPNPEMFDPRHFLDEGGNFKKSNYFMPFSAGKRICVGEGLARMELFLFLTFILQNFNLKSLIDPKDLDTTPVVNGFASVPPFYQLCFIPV
Sequence of CYP2C9 (P11712 whole entry): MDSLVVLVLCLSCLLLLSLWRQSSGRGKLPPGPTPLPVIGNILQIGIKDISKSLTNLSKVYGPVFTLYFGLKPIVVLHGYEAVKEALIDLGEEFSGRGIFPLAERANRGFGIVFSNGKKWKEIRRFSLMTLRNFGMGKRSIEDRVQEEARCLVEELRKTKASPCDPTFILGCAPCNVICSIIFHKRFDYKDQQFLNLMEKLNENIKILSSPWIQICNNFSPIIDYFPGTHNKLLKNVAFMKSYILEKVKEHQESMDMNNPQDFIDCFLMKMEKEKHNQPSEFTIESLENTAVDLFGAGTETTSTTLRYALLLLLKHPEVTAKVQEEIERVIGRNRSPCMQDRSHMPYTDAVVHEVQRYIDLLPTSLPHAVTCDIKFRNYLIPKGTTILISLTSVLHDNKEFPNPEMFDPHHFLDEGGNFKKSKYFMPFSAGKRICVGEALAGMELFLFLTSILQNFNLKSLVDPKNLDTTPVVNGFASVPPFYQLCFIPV
Sequence of CYP3A4 (P08684 2-503 limits assumed): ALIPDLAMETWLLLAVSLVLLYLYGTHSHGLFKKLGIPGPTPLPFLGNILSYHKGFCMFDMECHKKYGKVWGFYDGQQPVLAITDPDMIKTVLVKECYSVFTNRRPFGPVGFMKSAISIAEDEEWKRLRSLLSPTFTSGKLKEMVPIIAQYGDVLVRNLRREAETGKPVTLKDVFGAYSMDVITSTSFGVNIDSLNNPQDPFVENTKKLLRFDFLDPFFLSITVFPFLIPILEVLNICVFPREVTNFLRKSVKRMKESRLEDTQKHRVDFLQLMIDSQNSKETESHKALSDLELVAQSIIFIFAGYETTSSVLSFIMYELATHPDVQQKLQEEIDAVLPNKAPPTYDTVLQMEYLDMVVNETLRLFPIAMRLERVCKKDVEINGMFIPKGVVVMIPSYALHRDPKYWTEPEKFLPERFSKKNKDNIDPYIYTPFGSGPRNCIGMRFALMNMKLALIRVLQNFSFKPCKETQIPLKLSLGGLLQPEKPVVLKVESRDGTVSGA
Sequence of CYP2E1 (P05181 whole entry): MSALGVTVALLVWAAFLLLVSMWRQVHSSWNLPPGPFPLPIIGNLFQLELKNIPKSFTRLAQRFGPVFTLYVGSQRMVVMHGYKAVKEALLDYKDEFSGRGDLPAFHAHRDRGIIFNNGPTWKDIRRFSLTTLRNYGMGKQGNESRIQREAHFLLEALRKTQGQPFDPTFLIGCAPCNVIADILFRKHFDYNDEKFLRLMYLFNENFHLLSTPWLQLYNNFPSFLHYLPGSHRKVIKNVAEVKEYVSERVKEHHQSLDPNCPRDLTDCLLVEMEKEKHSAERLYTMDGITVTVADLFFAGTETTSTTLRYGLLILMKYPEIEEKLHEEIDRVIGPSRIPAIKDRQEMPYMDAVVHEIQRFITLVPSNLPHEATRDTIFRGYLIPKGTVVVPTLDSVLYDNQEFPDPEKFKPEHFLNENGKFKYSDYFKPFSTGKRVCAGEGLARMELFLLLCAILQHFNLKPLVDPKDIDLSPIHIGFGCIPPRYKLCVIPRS
Sequence of CYP2A6 (P11509 whole entry): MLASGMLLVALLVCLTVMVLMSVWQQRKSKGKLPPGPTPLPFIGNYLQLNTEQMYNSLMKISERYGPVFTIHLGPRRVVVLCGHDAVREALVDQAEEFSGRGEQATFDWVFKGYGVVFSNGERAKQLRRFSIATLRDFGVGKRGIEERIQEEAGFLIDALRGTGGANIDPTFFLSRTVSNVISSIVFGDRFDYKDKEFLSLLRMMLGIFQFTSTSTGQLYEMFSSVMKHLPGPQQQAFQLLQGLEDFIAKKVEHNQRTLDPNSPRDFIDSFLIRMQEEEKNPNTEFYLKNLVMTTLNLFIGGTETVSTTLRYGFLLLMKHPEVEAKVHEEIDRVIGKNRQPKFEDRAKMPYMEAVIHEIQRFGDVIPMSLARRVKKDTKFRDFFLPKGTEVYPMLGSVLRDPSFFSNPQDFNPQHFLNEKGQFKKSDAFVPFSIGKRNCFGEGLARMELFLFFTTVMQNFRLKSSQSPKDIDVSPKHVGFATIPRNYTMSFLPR

In general, Km refers to the substrate concentration at which the rate is half of its maximum. `CN(C)c1ccc2c(C(F)(F)F)cc(=O)oc2c1` [C152, 7-Dimethylamino-4-trifluromethylcoumarin]: the Specific rate was 6.5 min⁻¹ in series [1] (at 30 μM C152, calculated from fit parameters) and 7.8 min⁻¹ in series [1] (at saturation (Vmax in Supersomes)). In series [1] (SS(2C19), mol C152 per mol P450 per min), the “Vmax (C152 metabolism, fluorimetric assay)” value stood at 7.8 ± 3.4 min⁻¹. The “Fraction of C151 formed, Fluorimetry” value in series [1] (SS(2C19), scanning fluorimetry with PCA) is 3.2±2.4%. Moreover, the Km was determined as 5.7 ± 1.1 µM in series [1] (read-out: KM or S50 (C152 metabolism, fluorimetric assay), SS(2C19), Michaelis-Menten fit, 30 °C, pH 7.4); 6.4 ± 1.1 µM in series [2] (read-out: KM or S50 (Formation of C151, LC-MS), Hill fit (S50)); 1 ± 0.4 µM in series [6] (read-out: KM or S50 (Formation of C151, LC-MS), Michaelis-Menten fit). In series [2], the “N, Hill coefficient (Formation of C151, LC-MS)” value came out at 1.4±0.4. Besides, the “Fraction of C151 formed, LC-MS” value in series [2] (setting [8]) is 5.4±2.4%; in series [6] (setting [8]), 4% and 4.0±0.8%. In addition, the “Vmax (Formation of C151, LC-MS)” value in series [2] (setting [9]) turned out to be 0.94 ± 0.41 min⁻¹; in series [6] (setting [9]), 1.8 ± 0.4 min⁻¹. Also, the “activity with C152” value in series [3] and in series [4] was “no detectable activity” each time. Further, the Normalized rate in series [5] (at 30 μM C152) stood at 0.863 min⁻¹; in series [5] (setting [10]) it was 0.914 min⁻¹; in series [7] (at 30 μM C152) it was 0.496 min⁻¹; in series [7] (setting [10]) it was 0.981 min⁻¹. In addition, the Expected participation in series [5] (at 30 μM C152, % TNR) is 7.10%; in series [7] (at 30 μM C152, % TNR), 4% and 4.08%.
